From ChEMBL document CHEMBL4270599, “Synthesis of a 3'-C-ethynyl-β-d-ribofuranose purine nucleoside library: Discovery of C7-deazapurine analogs as potent antiproliferative nucleosides” (Eur J Med Chem, 2018)

How the values were obtained:
A498 [1] = test: Growth inhibition of human A498 cells assessed as cell growth at 10^-7 M incubated for 48 hrs by sulforhodamine B assay relative to control; assay type: functional; settings: A498, 48 h, read-out: Activity
UACC-257 = test: Growth inhibition of human UACC257 cells assessed as cell growth at 10^-8 M incubated for 48 hrs by sulforhodamine B assay relative to control; assay type: functional; settings: UACC-257, 48 h, read-out: Activity
SN12C = test: Growth inhibition of human SN12C cells assessed as cell growth at 10^-7 M incubated for 48 hrs by sulforhodamine B assay relative to control; assay type: functional; settings: read-out: Activity
[2] = Antiproliferative activity against HMVEC-d cells after 4 days by Coulter counter method; assay type: cell-based; settings: Homo sapiens, 96 h
Outline: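 Primary HUVEC, primary HMVEC-d and the HMEC-1 line seeded at 20,000 cells/well in gelatin-coated plates in EC growth medium (EGM2). After overnight incubation, 5-fold compound dilutions added. Cells proliferated four days with compound, then trypsinized and counted by Coulter counter to derive IC₅₀.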

EKVX = test: Growth inhibition of human EKVX cells assessed as cell growth at 10^-6 M incubated for 48 hrs by sulforhodamine B assay relative to control; assay type: functional; settings: read-out: Activity
TK-10 = test: Growth inhibition of human TK10 cells assessed as cell growth at 10^-5 M incubated for 48 hrs by sulforhodamine B assay relative to control; assay type: functional; settings: TK-10, 48 h, read-out: Activity
OVCAR-4 = test: Cytotoxicity against human OVCAR4 cells after 48 hrs by SRB assay; assay type: functional; settings: OVCAR-4, 48 h; for GI50: read-out: GI50
HL-60(TB) [3] = test: Cytotoxicity against human HL-60(TB) cells after 48 hrs by SRB assay; assay type: functional; settings: HL-60, 48 h; for GI50: read-out: GI50; for TGI: read-out: TGI; for CC50: read-out: pLC50 (the source's name) (converted)
IGROV-1 = test: Cytotoxicity against human IGROV1 cells after 48 hrs by SRB assay; assay type: functional; settings: IGROV-1, 48 h
NCI-H460 = test: Growth inhibition of human NCI-H460 cells assessed as cell growth at 10^-8 M incubated for 48 hrs by sulforhodamine B assay relative to control; assay type: functional; settings: NCI-H460, 48 h, read-out: Activity
K562 [4] = test: Cytotoxicity against human K562 cells after 48 hrs by SRB assay; assay type: functional; settings: K562, 48 h; for GI50: read-out: GI50
HOP-62 = test: Growth inhibition of human HOP62 cells assessed as cell growth at 10^-7 M incubated for 48 hrs by sulforhodamine B assay relative to control; assay type: functional; settings: HOP-62, 48 h, read-out: Activity
SNB-19 [5] = test: Cytotoxicity against human SNB19 cells after 48 hrs by SRB assay; assay type: functional; settings: SNB-19, 48 h; for GI50: read-out: GI50; for CC50: read-out: LC50 (the source's name); for TGI: read-out: TGI
KM12 = test: Growth inhibition of human KM12 cells assessed as cell growth at 10^-7 M incubated for 48 hrs by sulforhodamine B assay relative to control; assay type: functional; settings: KM12, 48 h, read-out: Activity
OVCAR-3 = test: Growth inhibition of human OVCAR3 cells assessed as cell growth at 10^-6 M incubated for 48 hrs by sulforhodamine B assay relative to control; assay type: functional; settings: OVCAR-3, 48 h, read-out: Activity
A549 = test: Growth inhibition of human A549/ATCC cells assessed as cell growth at 10^-8 M incubated for 48 hrs by sulforhodamine B assay relative to control; assay type: functional; settings: A549, 48 h, read-out: Activity
K562 [6] = test: Growth inhibition of human K562 cells assessed as cell growth at 10^-6 M incubated for 48 hrs by sulforhodamine B assay relative to control; assay type: functional; settings: K562, 48 h, read-out: Activity
M14 = test: Growth inhibition of human M14 cells assessed as cell growth at 10^-7 M incubated for 48 hrs by sulforhodamine B assay relative to control; assay type: functional; settings: M14, 48 h, read-out: Activity
SNB-19 [7] = test: Growth inhibition of human SNB19 cells assessed as cell growth at 10^-6 M incubated for 48 hrs by sulforhodamine B assay relative to control; assay type: functional; settings: SNB-19, 48 h, read-out: Activity
NCI-H522 = test: Cytotoxicity against human NCI-H522 cells after 48 hrs by SRB assay; assay type: functional; settings: NCI-H522, 48 h; for GI50: read-out: GI50; for TGI: read-out: TGI
MOLT-4 = test: Growth inhibition of human MOLT4 cells assessed as cell growth at 10^-7 M incubated for 48 hrs by sulforhodamine B assay relative to control; assay type: functional; settings: MOLT-4, 48 h, read-out: Activity
MDA-MB-231 = test: Cytotoxicity against human MDA-MB-231 cells after 48 hrs by SRB assay; assay type: functional; settings: MDA-MB-231, 48 h; for GI50: read-out: GI50; for CC50: read-out: LC50 (the source's name)
HOP-92 = test: Cytotoxicity against human HOP92 cells after 48 hrs by SRB assay; assay type: functional; settings: HOP-92, 48 h; for GI50: read-out: GI50; for CC50: read-out: LC50 (the source's name); for TGI: read-out: TGI
SW-620 [8] = test: Growth inhibition of human SW620 cells assessed as cell growth at 10^-6 M incubated for 48 hrs by sulforhodamine B assay relative to control; assay type: functional; settings: SW-620, 48 h, read-out: Activity
SW-620 [9] = test: Cytotoxicity against human SW620 cells after 48 hrs by SRB assay; assay type: functional; settings: SW-620, 48 h; for GI50: read-out: GI50
SF-268 = test: Growth inhibition of human SF268 cells assessed as cell growth at 10^-7 M incubated for 48 hrs by sulforhodamine B assay relative to control; assay type: functional; settings: SF-268, 48 h, read-out: Activity
A498 [10] = test: Growth inhibition of human A498 cells assessed as cell growth at 10^-6 M incubated for 48 hrs by sulforhodamine B assay relative to control; assay type: functional; settings: A498, 48 h, read-out: Activity
OVCAR-5 = test: Growth inhibition of human OVCAR5 cells assessed as cell growth at 10^-4 M incubated for 48 hrs by sulforhodamine B assay relative to control; assay type: functional; settings: OVCAR-5, 48 h, read-out: Activity
HL-60(TB) [11] = test: Growth inhibition of human HL-60(TB) cells assessed as cell growth at 10^-7 M incubated for 48 hrs by sulforhodamine B assay relative to control; assay type: functional; settings: HL-60, 48 h, read-out: Activity
MDA-MB-435 = test: Growth inhibition of human MDA-MB-435 cells assessed as cell growth at 10^-5 M incubated for 48 hrs by sulforhodamine B assay relative to control; assay type: functional; settings: MDA-MB-435, 48 h, read-out: Activity
[12] = read-out: LC50 (the source's name)
[13] = read-out: pLC50 (the source's name) (converted)

With C#C[C@@]1(O)[C@@H](CO)O[C@@H](n2cc(Br)c3c(N)ncnc32)[C@@H]1O the growth at 0.1 µM (A498 [1]) was 88 to 98%, the growth at 0.01 µM (UACC-257) was 87 to 100% and the growth at 0.1 µM (SN12C) was 31 to 69%. The IC50 [2] was 1.9 nM, the growth at 1 µM (EKVX) was 4 to 17% and the growth at 10 µM (TK-10) was 12%. It also gave a GI50 (OVCAR-4) of 296 to 452 nM, a CC50 (OVCAR-4; [12]) of over 100000 nM and a TGI (OVCAR-4; read-out: TGI) of over 100000 nM. The TGI (OVCAR-4; read-out: pTGI (converted)) was over 100000 nM, the GI50 (HL-60(TB) [3]) was 21.8 to 71.6 nM and the TGI (HL-60(TB) [3]) was 75.7 to 313 nM. The CC50 (HL-60(TB) [3]) was 5250 nM, the GI50 (IGROV-1; read-out: GI50) was 27.8 to 69.9 nM and the TGI (IGROV-1; read-out: TGI) was 485 nM. The CC50 (IGROV-1; [13]) was over 100000 nM, the TGI (IGROV-1; read-out: pTGI (converted)) was 490 nM and the growth at 0.01 µM (NCI-H460) was 63 to 104%. It also gave a GI50 (K562 [4]) of 41.1 to 90 nM, a CC50 (K562 [4]; [12]) of over 100000 nM and a TGI (K562 [4]; read-out: TGI) of over 100000 nM. It also gave a TGI (K562 [4]; read-out: pTGI) of over 100000 nM, a growth at 0.1 µM (HOP-62) of 68 to 86% and a GI50 (SNB-19 [5]) of 17.4 to 211 nM. For the same molecule, the CC50 (SNB-19 [5]) was over 100000 nM, the TGI (SNB-19 [5]) was 777 to 100000 nM and the growth at 0.1 µM (KM12) was 49 to 53%. The growth at 1 µM (OVCAR-3) was 15 to 17%, the growth at 0.01 µM (A549) was 94 to 99% and the growth at 1 µM (K562 [6]) was 7 to 10%. For the same molecule, the growth at 0.1 µM (M14) was 56 to 81%, the growth at 1 µM (SNB-19 [7]) was 6% and the GI50 (NCI-H522) was 61.3 to 156 nM. The TGI (NCI-H522) was 332 to 593 nM, the CC50 (NCI-H522; [13]) was over 100000 nM and the growth at 0.1 µM (MOLT-4) was 44 to 66%. The GI50 (MDA-MB-231) was 56 to 215 nM, the CC50 (MDA-MB-231) was over 100000 nM and the TGI (MDA-MB-231; read-out: TGI) was over 100000 nM. For the same molecule, the TGI (MDA-MB-231; read-out: pTGI (converted)) was over 100000 nM, the GI50 (HOP-92) was 149 to 318 nM and the CC50 (HOP-92) was over 100000 nM. The TGI (HOP-92) was 686 to 3130 nM, the growth at 1 µM (SW-620 [8]) was 4 to 9% and the GI50 (SW-620 [9]) was 31.2 to 76 nM. For the same molecule, the CC50 (SW-620 [9]; [12]) was over 100000 nM, the TGI (SW-620 [9]; read-out: TGI) was over 100000 nM and the TGI (SW-620 [9]; read-out: pTGI (converted)) was over 100000 nM. The growth at 0.1 µM (SF-268) was 78 to 87%.

In the case of C#C[C@@]1(O)[C@@H](CO)O[C@@H](n2cc(I)c3c(N)ncnc32)[C@@H]1O, the growth at 0.1 µM (A498 [1]) is reported as 74 to 89%, the growth at 0.01 µM (UACC-257) is reported as 89 to 91% and the growth at 0.1 µM (SN12C) is reported as 43 to 54%. The growth at 1 µM (A498 [10]) was 1 to 29%, the IC50 [2] was under 1.28 nM and the growth at 1 µM (EKVX) was 33 to 38%. For the same molecule, the GI50 (OVCAR-4) was 563 to 1160 nM, the TGI (OVCAR-4; read-out: TGI) was over 100000 nM and the CC50 (OVCAR-4; [13]) was over 100000 nM. It also gave a TGI (OVCAR-4; read-out: pTGI (converted)) of over 100000 nM, a growth at 100 µM (OVCAR-5) of 2 to 5% and a growth at 0.1 µM (HL-60(TB) [11]) of 16 to 43%. For the same molecule, the GI50 (HL-60(TB) [3]) was 31.5 to 67.8 nM, the TGI (HL-60(TB) [3]) was 200 to 343 nM and the CC50 (HL-60(TB) [3]) was over 100000 nM. For the same molecule, the CC50 (IGROV-1; [12]) was over 100000 nM, the growth at 0.01 µM (NCI-H460) was 91 to 92% and the GI50 (K562 [4]) was 59.5 to 69 nM. For the same molecule, the TGI (K562 [4]; read-out: TGI) was over 100000 nM, the CC50 (K562 [4]; [13]) was over 100000 nM and the TGI (K562 [4]; read-out: pTGI) was over 100000 nM. The growth at 10 µM (MDA-MB-435) was 3 to 4%, the growth at 0.1 µM (HOP-62) was 72 to 75% and the GI50 (SNB-19 [5]) was 53.5 to 185 nM. For the same molecule, the CC50 (SNB-19 [5]) was over 100000 nM, the TGI (SNB-19 [5]) was 25000 to 100000 nM and the growth at 0.1 µM (KM12) was 49 to 50%. The growth at 1 µM (OVCAR-3) was 24 to 33%, the growth at 0.01 µM (A549) was 90 to 92% and the growth at 1 µM (K562 [6]) was 17 to 22%. For the same molecule, the growth at 0.1 µM (M14) was 67 to 75%, the growth at 1 µM (SNB-19 [7]) was 8 to 26% and the GI50 (NCI-H522) was 64.8 to 152 nM. It also gave a CC50 (NCI-H522; [12]) of over 100000 nM, a TGI (NCI-H522) of 516 to 698 nM and a growth at 0.1 µM (MOLT-4) of 39 to 52%. It also gave a GI50 (MDA-MB-231) of 168 to 204 nM, a CC50 (MDA-MB-231) of over 100000 nM and a TGI (MDA-MB-231; read-out: TGI) of over 100000 nM. For the same molecule, the TGI (MDA-MB-231; read-out: pTGI (converted)) was over 100000 nM, the GI50 (HOP-92) was 25 to 217 nM and the CC50 (HOP-92) was over 100000 nM. It also gave a TGI (HOP-92) of 991 to 4980 nM, a growth at 1 µM (SW-620 [8]) of 12 to 17% and a GI50 (SW-620 [9]) of 57.2 to 59 nM. The TGI (SW-620 [9]; read-out: TGI) was over 100000 nM, the CC50 (SW-620 [9]; [13]) was over 100000 nM and the TGI (SW-620 [9]; read-out: pTGI (converted)) was over 100000 nM. The growth at 0.1 µM (SF-268) was 70 to 73%.
